Screening data (PubChem BioAssay)
APJ agonist: APJ receptor agonism; P35414; CHO-K1 APJ PathHunter beta-arrestin, luminescence; 0% DMSO wells, 100% apelin; activation, % at 20 µM; 330,000 tested, 0.11% active;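 active means activation more than six SD over the plate average, tested at 20 µM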;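 further: 0% = DMSO alone and 100% = apelin-13 at 10 nM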
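Assay system: CHO-K1 cells stably expressing ProLink-tagged human APJ and arrestin–beta-gal acceptor. Compound dosing: 20 µM single point, 1% DMSO. Times: 16-18 h seeding, 90 min dark compound exposure, 60 min detection. Detection: beta-gal luminescence. Evaluation: APJ–arrestin association signal. Controls: negative DMSO alone, positive Apelin-13 at 10 nM.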
APJ antagonist: antagonists of human APJ apelin receptor; CHO-K1 APJ beta-arrestin complementation, luminescence; 330,000 tested, 0.32% active; P35414; inhibition, % at 20 µM;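 active means inhibition above about 40% at 20 µM, limit read from the data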;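 further: cells challenged with 10 nM apelin-13 agonist together with compound; plate controls were apelin-13 plus DMSO wells for no effect and DMSO wells lacking apelin-13 for full effect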
CXCR6 block: blocks human CXCR6 beta-arrestin recruitment | CHO-K1 PathHunter CXCR6 beta-arrestin, luminescence | 360,000 tested, 0.36% active | inhibition, % at 20 µM; in the data active means inhibition above about 34%, passing the limit was not always enough;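 further: antagonist mode with CXCL16 agonist at 10 nM final; 0% = 10 nM CXCL16 with DMSO and 100% = unstimulated wells without agonist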
Target sequence (O00574 whole entry, looked up): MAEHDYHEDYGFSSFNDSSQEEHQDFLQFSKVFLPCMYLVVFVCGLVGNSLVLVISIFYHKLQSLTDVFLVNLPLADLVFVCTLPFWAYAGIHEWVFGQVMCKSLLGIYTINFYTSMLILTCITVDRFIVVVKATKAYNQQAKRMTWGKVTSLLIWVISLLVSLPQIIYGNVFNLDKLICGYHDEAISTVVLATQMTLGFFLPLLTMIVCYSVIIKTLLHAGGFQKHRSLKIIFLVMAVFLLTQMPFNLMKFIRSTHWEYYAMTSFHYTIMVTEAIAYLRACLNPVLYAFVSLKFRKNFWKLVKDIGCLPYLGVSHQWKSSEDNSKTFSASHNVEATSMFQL
Beta2AR agonist: human beta-2 adrenergic receptor agonism by FAP | P07550 | Am2.2-beta2AR cells, FAP receptor internalization, flow cytometry | response, % (concentration not given with the values) | 340,000 tested, 0.43% active | AID 504454;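 active means response above a set limit, near 3 SD of response in nonfluorescent compounds, cut at about 42% in these data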
CCR6 antagonist: CCR6 (human) receptor antagonism | CHO-K1 CCR6 PathHunter beta-arrestin, luminescence, CCL20-stimulated | inhibition, % at 20 µM | 340,000 tested, 0.49% active | AID 493098;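 active means compounds whose inhibition of the agonist-driven luminescence signal at 20 µM reaches about 50%, limit read from the data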;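 further: cells stimulated with CCL20 at 14 nM final; plate controls were DMSO with CCL20 for no effect and DMSO without agonist for full effect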
EBI2 block: antagonists of human EBI2 receptor; P32249; EBI2 beta-arrestin recruitment, luminescence, 7a,25-OHC stimulated; inhibition, % at 5 µM; 360,000 tested, 0.81% active; in the data active means inhibition above about 38%;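 further: enzyme fragment complementation signal reports receptor beta-arrestin coupling in cells; 0% = agonist plus DMSO wells and 100% = wells without agonist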
Starred values were filed as active, the others as inactive; x = no result shown. Sampled rows, rich in hits. Any-hit rate of the full collection: about 1.8%.

SMILES	APJ agonist	APJ antagonist	CXCR6 block	Beta2AR agonist	CCR6 antagonist	EBI2 block
O=C(/C=C/c1cccc(Cl)c1)c1nc2ccccc2[nH]1	0	8	9	36	32	56*
O=C(NC1CC1)c1ccccc1	x	x	1	x	x	-5
CCCC(=O)c1ccc(O)cc1O	-2	1	4	-13	x	1
CCOC(=O)N1CCN(C(=O)c2cccc(F)c2)CC1	-3	-7	-2	11	3	3
CCNC(=O)C1(C)CCN(C(=O)c2ccc(OC(F)F)cc2)C1 (configuration not stated)	x	x	-1	x	x	-13
CCCCNC(=O)C1(C)CCCCN1C(=O)c1ccc2c(c1)CCO2 (configuration not stated)	x	x	4	x	x	-11
O=C(NC(=S)Nc1ccc(-c2ccc(CO)o2)cc1)c1cccs1	-7	51*	16	1	46	7
O=C(c1ccccc1)C1CC=CCC1C(=O)c1ccccc1 (configuration not stated)	x	x	4	44*	18	7
CCOc1ccc(NC(=S)/C(=C(\[O-])c2ccc(C)c([N+](=O)[O-])c2)[n+]2ccccc2)cc1	0	-21	1	18	21	3
COC(=O)C1=C(C)N(Cc2ccccc2)C(=NCc2ccccc2)N[C@H]1c1cccc(F)c1	-3	28	3	28	4	3
CN(C)C=NC(=O)c1[nH]c2ccc(Cl)cc2c1-c1ccccc1	8	1	-8	49*	-5	18
Cc1ccc(Cc2cnc(NC(=O)/C(C#N)=C/c3ccc(-c4ccc([N+](=O)[O-])cc4)o3)s2)cc1	-11	38	39	1	59*	14
COc1cc2[nH]c(C(=O)N3CCN(c4ccccc4F)CC3)cc2c(OC)c1OC	-6	8	-3	4	-4	11
COc1ccccc1CN(CC(=O)NCc1ccco1)C(=O)CNS(=O)(=O)c1ccccc1	-4	8	-5	2	61*	3
CC(=O)N1N=C(c2ccncc2)CC1c1ccccc1O (configuration not stated)	-1	-4	8	-2	-13	2
Cc1ccc(OCC(=O)Nc2ccc(S(=O)(=O)N3CCOCC3)cc2)c(C)c1	-3	-2	2	2	12	-1
CC[C@@H](C)[C@H](NC(=O)OC(C)(C)C)c1nnc(S(=O)(=O)Cc2cc(C)ccc2C)o1	0	14	37	11	48	12
N#C/C(=C\c1ccc(-c2ccc(F)cc2)o1)C(=O)Nc1nc(-c2cccs2)cs1	-7	30	26	2	55*	19
Cc1nn(Cc2c(F)c(F)c(F)c(F)c2F)c(C)c1NC(=O)c1ccc(COc2cc(Cl)ccc2Cl)cc1	-4	4	0	7	-12	51*
COc1ccc(-c2ccc3c(c2)c(Sc2ccccc2)c(-c2cc(OC)cc(OC)c2)n3C)cc1	x	x	5	x	x	2
CC1CCN(C(=O)c2ccc3c(c2NCCO)C(=O)c2ccccc2C3=O)CC1	-1	-1	20	-4	25	46*
CN(CCOc1ccc(Cl)cc1)C(=O)c1cccc(S(=O)(=O)N2CCN(c3ccc(F)cc3)CC2)c1	x	x	21	-5	7	56*
O=C(c1ccc2c(c1)[nH]c(=S)n1c3ccccc3nc21)N1CCN(c2ncccn2)CC1	2	-12	3	62*	17	-13
Cc1cc(N2C(=O)C=CC2=O)c([N+](=O)[O-])cc1C	-3	17	85*	24	x	8
COC(=O)c1ccc2c(=O)n(CCCCCC(=O)N3CCN(c4ccccc4)CC3)c(=O)[nH]c2c1	38*	-34	2	13	-10	-20
SMILES	APJ agonist	APJ antagonist	CXCR6 block	Beta2AR agonist	CCR6 antagonist	EBI2 block
CCN1/C(=c2/s/c(=C3/C(=O)N(c4ccccc4)N=C3C)n(CC)c2=O)C=Cc2ccccc21	-2	11	10	-2	52*	-1
C=CCn1c(=O)c2ccc(C(=O)NCc3ccccc3)cc2n(Cc2ccc(Cl)cc2)c1=O	-3	10	2	14	22	27
CC(C)(C)c1cc(/C=N/NC(=O)C[n+]2ccccc2)cc(C(C)(C)C)c1O	-1	6	-3	-4	-9	-6
CC(=O)n1cc(Nc2ccc([N+](=O)[O-])cc2)c2ccccc21	-6	42*	15	0	36	11
CCCOc1ccc(Cl)cc1/C=C1/C(=O)ON=C1C	2	-11	-24	33	-1	-8
Cc1ccc(S(=O)(=O)N[C@H](CNCc2ccccc2)C(C)C)cc1	x	x	x	x	x	2
Cc1ccc(C(=O)COC(=O)CCS(=O)(=O)c2ccccc2)cc1[N+](=O)[O-]	-9	39	26	15	29	5
COc1ccc2sc(-c3ccccc3OC)c(-c3ccc(OCCN(C)C)cc3)c2c1	x	x	-3	24	52*	-2
O=C1NC(Cc2ccc(O)cc2)c2nc3cc(F)c(F)cc3c(=O)n2-c2cc3ccccc3cc21 (configuration not stated)	x	x	-9	x	x	6
CCC[C@@H](CN1CCC[C@H]1CN1C(N)=NC[C@@H]1Cc1ccccc1)N1C[C@@H](Cc2ccccc2)N(CCc2ccc(Cl)c(Cl)c2)C1=N	-3	23	6	-3	3	-4
Cc1ccccc1C(=O)NC(=S)Nc1ccc(Oc2ccc(Cl)cc2)cc1	-6	36	25	4	53*	22
O=C1CC(=O)N(CCNc2ncc(C(F)(F)F)cc2Cl)C(=O)N1	3	1	6	4	6	7
COC(=O)[C@@H]1[C@@H](C#N)C2(c3ccccc3-c3ccccc32)N(c2ccc(Cl)cc2)N1C#N	1	7	52*	32	47	17
COc1ccc([C@H]2/C=C\CN(C(=O)CC(C)(C)C)[C@@H](C)C(=O)N2Cc2ccc(F)cc2)cc1	1	-4	5	-8	10	17
Nc1ccn([C@@H]2O[C@H](C(=O)N3CCCN(Cc4ccccc4F)CC3)[C@@H](O)[C@H]2O)c(=O)n1	x	x	-8	x	x	-14
COC(=O)Cn1cc(/C=N/NC(=O)COc2cccc3cccnc23)c2ccccc21	1	23	4	48*	-1	8
O=C(Nc1nc(-c2cc(F)ccc2F)cs1)c1ccccn1	-7	68*	41*	15	65*	27
COc1ccc(-c2ccc3nncn3c2)cn1	x	x	0	x	x	-17
O=C(/C(=C/c1ccc(Cl)cc1)c1nc2ccccc2[nH]1)c1cccs1	-1	21	15	62*	26	-2
CCCNC(=O)C[C@@H]1CC[C@H]2NC[C@H](O)COC[C@@H]2O1	x	x	x	x	x	-2
O=C(OCC(=O)N1CCCc2ccccc21)c1ccc(S(=O)(=O)C(F)F)cc1	-4	8	6	0	5	-8
